Active and inactive are the calls of the source. No cut-off for these calls is given here.

In experiment [1] the target is Baculoviral IAP repeat-containing protein 2 (Homo sapiens) (UniProt Q13490). The experiment in a line: Induction of cIAP1-mediated AR degradation in human MCF7 cells at 30 uM after 24 hrs by Western blot analysis relative to control. Format: cell-based. A digest of the protocol:
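MCF-7 cells were grown in D-MEM with 10% FBS, penicillin/streptomycin and 10 nM DHT at 37 °C under 5% CO2. Cells (1×10^6) were treated, lysed in SDS buffer, and equal protein (by BCA) was run on 10-20% SDS-PAGE and transferred to PVDF. Blots were blocked in 5% skim milk/TBS-T, probed with mouse monoclonal anti-AR (1:200) and β-actin antibody, and read by ECL.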

For experiment [2] the target is unchanged. The experiment in a line: Induction of FLAG-tagged cIAP1 expressed in human HT1080 cells assessed as CRABP-2 degradation at 1 to 30 uM after 24 hrs by Western blot analysis. It counts as cell-based. The settings on record: HT-1080. The procedure, abridged:
(§1)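 HT-1080 cells were grown in RPMI 1640 with 10% heat-inactivated FBS at 37 °C under 5% CO2. Cells (1×10^6) were treated, then lysed in SDS buffer and protein was equalized by BCA. Lysates ran on 10-20% SDS-PAGE and went to PVDF, blocked with 5% skim milk/TBS-T. Blots were probed with anti-CRABP-II or anti-RARα plus β-actin, HRP secondaries, and ECL detection.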
(In general: Immunoblotting shows a protein as a band on a membrane.)

Experiment [3] shares this target. Kind of experiment: Induction of FLAG-tagged cIAP1 expressed in human HT1080 cells assessed as RARalpha degradation at 10 uM after 6 hrs by Western blot analysis in presence of RAR antagonist LE540 added 30 mins prior to compound treatment. It counts as functional, cell-based. The settings on record: HT-1080. A digest of the protocol:
as §1

For experiment [4] the target is unchanged. The experiment in a line: Induction of FLAG-tagged cIAP1 expressed in human HT1080 cells assessed as RARalpha degradation at 10 uM after 6 hrs by Western blot analysis in presence of proteasome inhibitor MG132 added 30 mins prior to compound treatment. Format: cell-based. The settings on record: HT-1080. The procedure, abridged: as §1
The target is the same in experiment [5]. The experiment in a line: Induction of FLAG-tagged cIAP1 expressed in human HT1080 cells assessed as RARalpha degradation after 24 hrs by Western blot analysis. The settings on record: HT-1080. It counts as cell-based. A digest of the protocol: as §1
In experiment [6] the test system is HT-1080. The experiment in a line: Induction of CRABP-2 degradation in human HT1080 cells at 10 uM after 24 hrs by Western blot analysis. Format: functional, cell-based. The procedure, abridged: as §1
Experiment [7] concerns the target Baculoviral IAP repeat-containing protein 2 (Homo sapiens) (UniProt Q13490). The experiment in a line: Induction of FLAG-tagged cIAP1 expressed in human HT1080 cells assessed as RARalpha degradation at 10 uM after 24 hrs by Western blot analysis. The settings on record: HT-1080. It counts as cell-based. A digest of the protocol:
as §1

The next experiment has as its system MCF7. The experiment in a line: Induction of ERalpha degradation in human MCF7 cells at 30 uM after 24 hrs by Western blot analysis. Format: functional, cell-based. A digest of the protocol: (§2)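 MCF-7 cells were kept in D-MEM with 10% FBS and penicillin/streptomycin, with 2 nM E2 as physiological agonist, at 37 °C under 5% CO2. Cells (1×10^6) were treated, lysed in SDS buffer and protein was BCA-normalized. Lysates ran on 10-20% SDS-PAGE and PVDF, blocked with 5% skim milk, then probed with rabbit polyclonal anti-ERα (1:200) and β-actin. Detection used HRP secondaries and ECL.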

The target of experiment [8] is Baculoviral IAP repeat-containing protein 2 (Homo sapiens) (UniProt Q13490). Kind of experiment: Induction of cIAP1-mediated ERalpha degradation in human MCF7 cells at 30 uM after 24 hrs by Western blot analysis. It counts as cell-based. A digest of the protocol:
as §2

For experiment [9], the system named is HT-1080. Kind of experiment: Induction of RARalpha degradation in human HT1080 cells at 10 uM after 24 hrs by Western blot analysis. Format: functional, cell-based. The procedure, abridged: as §1
Experiment [10] has as its target Baculoviral IAP repeat-containing protein 2 (Homo sapiens) (UniProt Q13490). Kind of experiment: Induction of FLAG-tagged cIAP1 expressed in human HT1080 cells assessed as RARalpha degradation at 30 uM after 24 hrs by Western blot analysis. Format: cell-based. The settings on record: HT-1080. The procedure, abridged: as §1
Experiment [11] shares this target. Kind of experiment: Induction of cIAP1-mediated ERalpha degradation in human MCF7 cells at 1 to 30 uM after 24 hrs by Western blot analysis. Format: cell-based. The procedure, abridged: as §2

Chain of Baculoviral IAP repeat-containing protein 2 (Homo sapiens) (Q13490 whole entry): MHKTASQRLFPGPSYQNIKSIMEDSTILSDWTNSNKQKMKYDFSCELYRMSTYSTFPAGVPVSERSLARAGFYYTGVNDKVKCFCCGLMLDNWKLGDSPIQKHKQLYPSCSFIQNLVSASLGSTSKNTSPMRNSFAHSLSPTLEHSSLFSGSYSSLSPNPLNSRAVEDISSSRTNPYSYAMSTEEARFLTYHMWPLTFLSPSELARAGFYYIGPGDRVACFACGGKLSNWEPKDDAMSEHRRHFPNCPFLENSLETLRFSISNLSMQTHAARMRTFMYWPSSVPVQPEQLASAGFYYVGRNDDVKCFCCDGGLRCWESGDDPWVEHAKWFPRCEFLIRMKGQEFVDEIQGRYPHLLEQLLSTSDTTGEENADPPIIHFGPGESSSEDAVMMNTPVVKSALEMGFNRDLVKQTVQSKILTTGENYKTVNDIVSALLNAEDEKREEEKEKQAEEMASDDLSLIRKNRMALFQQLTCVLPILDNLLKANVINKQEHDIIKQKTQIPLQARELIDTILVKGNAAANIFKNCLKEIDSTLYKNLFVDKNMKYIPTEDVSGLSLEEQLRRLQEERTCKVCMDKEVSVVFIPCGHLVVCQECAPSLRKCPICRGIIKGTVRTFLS

As to `CC(C)C[C@H](NC(=O)[C@@H](O)[C@H](N)Cc1ccccc1)C(=O)NCCOCCOCCOCC(=O)O[C@H]1CC[C@H]2[C@@H]3CC[C@H]4CC(=O)CC[C@]4(C)[C@H]3CC[C@]12C`, the result in experiment [1] was Active. In the case of `CC(C)C[C@H](NC(=O)[C@@H](O)[C@H](N)Cc1ccccc1)C(=O)NCCOCCOCCOCC(=O)NCCCOc1cc(/C=C/C(=O)c2cc(C(C)(C)C)cc(C(C)(C)C)c2)ccc1C(=O)O`, the result in experiment [2], in [3] and in experiment [4] was inactive. Besides, the Activity result in experiment [5] was “Dose-dependent effect”. For `CC1=C(/C=C/C(C)=C/C=C/C(C)=C/C(=O)O)C(C)(C)CC/C1=N\OCC(=O)NCCOCCOCCOC(=O)[C@H](CC(C)C)NC(=O)[C@@H](O)[C@H](N)Cc1ccccc1`, the result in the experiment with HT-1080 [6] was Active. In [7], the result was inactive. Regarding `C[C@]12CC[C@@H]3c4ccc(O)cc4CC[C@H]3[C@@H]1CCC2=O`, the result in the experiment on MCF7 was inactive. With `CC(C)C[C@H](NC(=O)[C@@H](O)[C@H](N)Cc1ccccc1)C(=O)NCCOCCOCCNC(=O)CO/N=C1\CC[C@H]2[C@@H]3CCc4cc(O)ccc4[C@H]3CC[C@]12C`, the outcome in experiment [8] was Active. On to `CC(C)C[C@H](NC(=O)CCCc1ccccc1)C(=O)NCCOCCOCCOCC(=O)NCCCOc1cc(/C=C/C(=O)c2cc(C(C)(C)C)cc(C(C)(C)C)c2)ccc1C(=O)O`, for which the outcome in the experiment on HT-1080 [9] was inactive. For `CNC(=O)[C@H](CC(C)C)NC(=O)[C@@H](O)[C@H](N)Cc1ccccc1`, the outcome in experiment [10] and in experiment [8] was inactive. For the same compound, the result in experiment [1] was Active.

On to `CC(C)C[C@H](NC(=O)CCCc1ccccc1)C(=O)NCCOCCOCCNC(=O)CO/N=C1\CC[C@H]2[C@@H]3CCc4cc(O)ccc4[C@H]3CC[C@]12C`, for which the outcome in experiment [11] was inactive.

The record behind these values is ChEMBL document CHEMBL2150969, “Design, synthesis and biological evaluation of nuclear receptor-degradation inducers” (Bioorg Med Chem, 2011).
